RTF Ca sens inh = cardiac RTF calcium desensitization | 0.12% of 340,000 active | AID 493244 | inhibition, % at 7.15 µM | IANBD-labeled cardiac RTF, Ca2+ fluorescence;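 active = inhibition above the mean inhibition of all tested compounds plus 3 SD, cut at about 17% in these data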;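 note: assay run at fixed EC70 calcium of 1.6 mM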
Keap1-Nrf2 PPI = inhibitors of human Keap1-Nrf2 protein-protein interaction. Q14145. Keap1 Kelch-Nrf2 peptide fluorescence polarization, 1536-well. inhibition, % at 9.4 µM. 0.15% of 340,000 active; in the data active = inhibition above about 12%;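 note: human Keap1 Kelch domain with fluorescein labeled Nrf2 9mer peptide probe; 0% = neutral control wells and 100% = peptide positive control; higher means more block of Keap1 binding to Nrf2 peptide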
Target sequence (Q14145 whole entry, looked up, the tested form may be a part): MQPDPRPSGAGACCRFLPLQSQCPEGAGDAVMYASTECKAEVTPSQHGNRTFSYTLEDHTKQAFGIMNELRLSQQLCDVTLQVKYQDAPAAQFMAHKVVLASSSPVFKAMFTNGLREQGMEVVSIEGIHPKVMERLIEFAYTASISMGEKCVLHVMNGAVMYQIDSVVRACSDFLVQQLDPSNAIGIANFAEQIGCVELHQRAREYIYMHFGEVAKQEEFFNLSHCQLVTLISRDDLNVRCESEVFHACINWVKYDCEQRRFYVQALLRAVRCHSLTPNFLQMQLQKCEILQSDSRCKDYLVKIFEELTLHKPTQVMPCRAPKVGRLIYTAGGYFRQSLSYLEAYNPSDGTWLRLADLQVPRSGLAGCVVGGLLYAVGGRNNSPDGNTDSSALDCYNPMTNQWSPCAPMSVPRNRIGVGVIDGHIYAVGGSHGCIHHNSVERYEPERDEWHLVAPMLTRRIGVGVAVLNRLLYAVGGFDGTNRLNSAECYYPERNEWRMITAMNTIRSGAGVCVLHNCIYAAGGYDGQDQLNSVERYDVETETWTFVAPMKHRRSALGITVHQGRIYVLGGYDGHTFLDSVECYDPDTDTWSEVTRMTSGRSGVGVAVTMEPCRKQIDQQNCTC
RTF Ca sens act = cardiac RTF calcium sensitization. activation, % at 7.2 µM. IANBD-labeled TnC RTF fluorescence at EC20 calcium; 0% EC20 calcium, 100% full calcium. 0.24% of 340,000 active. P19429+P45379. AID 493008;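 active = activation above the mean over all tested compounds plus 3 SD, cut at about 30% in these data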;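 note: rise in fluorescence read as greater calcium sensitivity of cardiac thin filaments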
CAL PDZ FP-1 = CAL PDZ (human) peptide binding inhibition. 0.92% of 300,000 active. inhibition, % at 24.9 µM. purified CAL PDZ, TMR-peptide fluorescence polarization, 1 h. AID 602252. Q9HD26;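 active = mean inhibition of at least 30% with at least half of replicates also reaching 30%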;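 note: 0% = DMSO neutral control and 100% = excess unlabeled competitor peptide PRC23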
CAL PDZ FP-2 = human CAL PDZ-peptide interaction inhibition; purified CAL PDZ, TMR-peptide fluorescence polarization, 1 h; inhibition, % at 20 µM; 0.02% of 330,000 active; Q9HD26;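 active = highest replicate inhibition of at least 40%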;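 note: plate controls were DMSO neutral control wells for no effect and unlabeled competitor peptide control wells for full effect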
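Control set: unlabelled peptide and DMSO controls / Material: purified CerCALP PDZ construct / Timing: 1 h incubation at room temperature before polarization reading / Doses: 20 µM, one dose / Detection: fluorescence polarization (mP)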
C-LANA FP = inhibitors of KSHV LANA C-terminal domain DNA binding. AID 504423. inhibition, % at 9 µM. 0.078% of 340,000 active. MBP-C-LANA/FAM-LBS DNA binding, fluorescence polarization;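 active = highest replicate inhibition at or above 60% at 9 µM, even if other replicates fall short; inactive = all replicates below 60% inhibition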;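 note: 0% = neutral control wells and 100% = 4 µM acridine orange control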
* marks the source's active call; other numbers are inactive results; x = no result given. Sampled rows, rich in hits. Any-hit rate of the full collection: about 1.3%.

SMILES	RTF Ca sens inh	Keap1-Nrf2 PPI	RTF Ca sens act	CAL PDZ FP-1	CAL PDZ FP-2	C-LANA FP
CC(C)(CN1CCCC1)NC(=O)C1CCC(=O)N(CCCN2CCOCC2)C1 (centres undefined)	-5.5	-3.5	-3.5	91.9*	0.4	-0.7
COc1ccc(NC(=S)Nc2ccccc2)cn1	-2.2	2.6	0.2	-3.8	-0.8	2.0
CCNC(=S)N/N=C/c1sc(N2CCCCC2)nc1-c1cccs1	-19.3	-2.1	32.8*	-9.1	2.0	6.7
Cc1ccc2c(c1)c(C1=NC(=S)NC1=O)c(O)n2C	-9.4	-2.3	10.6	30.3*	-0.9	1.2
Cc1c(C(=O)C(=O)NCc2ccco2)c2ccccc2n1C	2.7	-4.3	2.9	56.2*	1.9	0.7
COc1cc(OC)cc(C(=O)Nc2ccc(S(=O)(=O)Nc3ccccn3)cc2)c1	-4.1	-0.5	-0.3	32.8*	-0.4	-0.1
COc1ccc(OCCOc2ccc(S(=O)(=O)N3CCCC3)cc2C(N)=O)cc1	-10.5	4.9	3.0	-6.4	-0.8	2.2
CC1(C)C2CC=C(/C=N/NC(=O)c3ccc(O)cc3)C1C2 (centres undefined)	-11.5	-4.2	7.1	77.9*	-1.8	1.1
NC(=O)c1cc(S(=O)(=O)N2CCCC2)ccc1OCCOc1ccccc1F	-6.6	-0.4	10.0	44.0*	0.0	0.2
CN(Cc1nc2ccccc2c(=O)[nH]1)C(=O)c1ccc(S(=O)(=O)N2CCCC2)cc1	-9.3	-6.1	-1.2	-5.2	-0.1	2.0
CCOC(=O)C1CCCN(S(=O)(=O)Cc2ccc(Cl)cc2)C1 (centres undefined)	3.9	0.0	-7.2	-3.3	x	5.6
CCc1cc(=O)[nH]c(SCC(=O)N2CCOCC2)n1	-4.2	-3.1	11.5	-0.9	-2.6	-0.6
NC(=O)c1c(NC(=O)c2ccccc2)sc2c1CCN(Cc1ccccc1)C2	-33.8	-17.1	49.3*	-1.8	0.3	3.7
O=C(CC1C(=O)NCCN1Cc1ccc(-c2ccccc2)cc1)NCc1ccccc1 (centres undefined)	-1.9	-1.9	0.8	-0.2	0.1	0.9
Cc1cc(C)nc(NC(=O)c2cccs2)c1	0.2	-0.5	-8.6	-12.5	-0.9	0.3
O=C(NCCCCNC(=O)C1CCCC1)C1CCCC1	-4.7	-6.3	4.0	-0.9	-0.8	0.4
CC1(C)CC(=O)C(C=Nc2ccc(C(=O)c3ccccc3)cc2N=CC2=C(O)CC(C)(C)CC2=O)=C(O)C1	-82.5	-6.5	43.8*	2.6	0.0	0.8
C=CCOc1ccc(/C(O)=C2/C(=O)C(=O)N(CCCN3CCOCC3)C2c2ccc(OC)cc2)cc1 (centres undefined)	3.8	-1.8	1.3	39.9*	x	1.1
CN(c1ccc(OCC(=O)N2CCC(C(N)=O)CC2)cc1)S(=O)(=O)c1cccs1	-2.0	1.4	1.4	62.0*	0.3	-1.3
CN(Cc1cccnc1)C(=O)c1cc(S(=O)(=O)Nc2ccccc2F)ccc1Cl	-7.6	3.2	-3.3	0.9	-2.4	-1.5
Cc1ccc(NC(=O)CNc2cccc(Br)c2)cc1S(=O)(=O)N1CCOCC1	-8.3	-1.0	5.3	-2.7	-0.4	0.4
CC(C)(C)OC(=O)N1CCN(c2ccc(NC(=O)c3ccco3)cc2)CC1	0.1	3.8	0.3	-2.1	-1.2	1.8
O=C(c1ccc(Cl)cc1)N1CCC(N2CCC(C(=O)N3CCOCC3)CC2)CC1	-1.8	3.1	-3.5	-3.0	-1.9	-0.6
CN1CCC(OC(=O)COc2ccc(F)cc2)CC1	-9.4	0.7	-1.4	47.3*	11.2	-11.2
Oc1ccc(C2C=C(c3ccc(F)cc3)Nc3ncnn32)cc1 (centres undefined)	-19.3	-4.7	5.4	-6.8	-1.2	1.3
SMILES	RTF Ca sens inh	Keap1-Nrf2 PPI	RTF Ca sens act	CAL PDZ FP-1	CAL PDZ FP-2	C-LANA FP
O=C(Nc1cccc(O)c1)c1cc(-c2ccc3c(c2)OCO3)on1	-6.6	-0.6	-6.3	60.3*	-3.0	-1.4
COc1cc(C=O)ccc1Oc1ccc(S(=O)(=O)N2CCOCC2)cc1[N+](=O)[O-]	-3.8	-3.3	6.6	-4.8	-0.1	-0.8
COc1ccc(OC)c(C(=O)COC(=O)c2cccnc2SC)c1	-1.1	-4.8	-3.3	35.3*	-1.9	0.1
OCC[n+]1ccc(/C=C/c2c[nH]c3ccccc23)cc1	-275.1	-162.6	188.8*	-2.3	-1.9	-19.3
O=C(NC1CCCN(Cc2ccc(Cl)cc2)C1)c1c(F)ccc(F)c1F (centres undefined)	-3.9	-2.8	9.9	-1.8	-20.7	1.3
O=C(NCc1ccc2c(c1)OCO2)C(=O)Nc1cc2c3c(c1)CC(=O)N3CCC2	-4.5	-1.4	-13.4	-5.9	-2.7	-0.7
Cc1cc(Cl)ccc1NNC(N)=S	-5.4	-1.2	-5.1	x	0.2	-1.5
O=C(/C=C/c1cccc([N+](=O)[O-])c1)NCc1ccccc1	-4.5	-1.7	1.4	1.3	-2.0	0.3
CCn1ncc(Br)c1C(=O)Nc1cc(C)on1	-1.9	-3.5	1.0	41.4*	-1.3	-1.9
COc1ccc(-c2c(NC(=O)CC(C)C)n(C)c3ccccc3c2=O)cc1OC	-6.9	2.7	1.3	1.8	0.6	0.6
CCC(C)(C(=O)NC1CCCCC1)N(C(=O)CNC(C)=O)c1c(C)n(C)n(-c2ccccc2)c1=O (centres undefined)	1.6	-2.5	-7.8	2.3	-2.3	0.1
Cc1c(N=Cc2c(O)n(C3CCCCC3)c(=O)[nH]c2=O)c(=O)n(-c2ccccc2)n1C	-23.4	-3.2	7.0	-2.7	-0.9	-1.6
Cc1c(NC(=O)c2cc(-c3ccc(O)cc3)on2)c(=O)n(-c2ccccc2)n1C	6.0	-3.9	-5.9	34.9*	-1.3	16.4
Cc1cccc(N2CC(C(=O)NCC3COc4ccccc4O3)CC2=O)c1C (centres undefined)	-6.2	-2.4	1.4	-5.5	-0.1	-0.7
CCN(CC)c1ccc2cc(-c3nnc(-c4ccncc4)o3)c(=O)oc2c1	-199.8	-101.2	162.6*	1.7	0.1	-6.3
COc1ccc(C)cc1-n1c(SCC(=O)Nc2cc(C)on2)nc2sc(C)c(C)c2c1=O	-4.8	-2.3	4.7	80.6*	x	-2.1
COC(=O)c1ccc(CSc2nnc3nc(C)cc(C)n23)cc1	-5.7	0.1	9.2	33.3*	-0.7	1.4
COCCNC(=O)Cn1cc(/C=C(\C#N)C(=O)NC2CCCC2)c2ccccc21	2.5	-2.4	2.8	x	-0.9	-2.2
CCc1ccccc1-n1ncc(C(=O)Nc2ccc(OC)cc2)c1C	-8.4	-8.0	-0.4	0.1	-0.2	-1.2
CC(C)(C)S(=O)(=O)c1cnc(N2CCCCC2)nc1N	-3.6	1.3	-2.9	50.0*	-0.6	0.1
CN(C)c1ccc(/C=C/c2ccc3ccccc3n2)cc1	-50.3	-6.4	42.4*	100.3*	-0.7	0.4
